Published values pooled from the literature.
Target: Tyrosine-protein kinase TXK (TXK, Homo sapiens, UniProt P42681)
One construct used (P42681 1-527): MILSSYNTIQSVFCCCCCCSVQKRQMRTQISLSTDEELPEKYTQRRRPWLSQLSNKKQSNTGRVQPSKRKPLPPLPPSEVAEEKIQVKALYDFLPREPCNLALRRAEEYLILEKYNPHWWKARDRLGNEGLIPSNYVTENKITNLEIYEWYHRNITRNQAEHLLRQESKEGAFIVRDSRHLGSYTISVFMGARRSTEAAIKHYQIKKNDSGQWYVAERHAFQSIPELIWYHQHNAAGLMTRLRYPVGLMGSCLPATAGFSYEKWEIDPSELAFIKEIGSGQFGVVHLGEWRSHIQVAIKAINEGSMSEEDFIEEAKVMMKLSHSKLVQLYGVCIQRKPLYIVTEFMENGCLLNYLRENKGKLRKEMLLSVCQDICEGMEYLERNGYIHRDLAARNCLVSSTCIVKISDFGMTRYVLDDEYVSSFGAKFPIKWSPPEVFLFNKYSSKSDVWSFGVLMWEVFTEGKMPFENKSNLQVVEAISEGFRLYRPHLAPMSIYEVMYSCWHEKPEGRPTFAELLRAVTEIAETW

| Compound | assay | setting | remaining binding [%] |
| --- | --- | --- | --- |
| C[C@@H](c1ccc(-n2cnc3c(N)ncnc32)cc1)N1CCc2nn(C)c(Cc3ccccc3)c2C1=O | binding, competition with immobilised ligand | 0.1 µM | 73 |
| Nc1ncc2c(n1)-c1c([nH]c3ccc(C#CC4CC4)cc13)CCCC2 | binding, competition with immobilised ligand | 1 µM | 99 |
| Cc1cnn2ncc(-c3ccnc(N(C)C)n3)c2c1 | binding | 1 µM | 100 |
| O=C(c1ccc(Nc2ncc(Cl)c(-c3cc4ccccc4s3)n2)cc1)N1CCC(N2CCCC2)CC1 | binding, competition with immobilised ligand | 1 µM | 71 |
| CCOCCn1cc(C(=O)Nc2ccc(-n3nc(-c4cccnc4)cc3C(F)(F)F)cn2)ccc1=O | binding, competition with immobilised ligand | 1 µM | 81 |
| COc1cnc(Nc2cccc(S(N)(=O)=O)c2)nc1N1CCN(c2ccccc2)CC1 | binding, competition with immobilised ligand | 1 µM | 100 |
| CN(C)c1nccc(-c2cnn3ncccc23)n1 | binding | 1 µM | 100 |
| C[C@H](NC(=O)c1cnc2n1[C@](C)(Cc1ccc(C#N)cc1)C(=O)N2c1cc(Cl)c(F)c(Cl)c1)C(=O)NC1(c2ccccn2)CC1 | binding, competition with immobilised ligand | 1 µM | 90 |
| N[C@@H]1CCN(c2nccc(-c3cnn4ncccc34)n2)C1 | binding | 1 µM | 100 |
| C[C@@H](c1cccc(C#N)c1)n1cc(Cl)cc(C(N)=O)c1=N | binding, competition with immobilised ligand | 1 µM | 68 |
| O=C(c1ccc(Nc2nccc(-c3cc4ccccc4s3)n2)cc1)N1CCC(N2CCCC2)CC1 | binding, competition with immobilised ligand | 1 µM | 92 |
| F[C@@H]1CCN(c2nccc(-c3cnn4ncccc34)n2)C1 | binding | 1 µM | 73 |
| Cc1cc(-n2nc(Cc3cc(F)cc(C(F)(F)F)c3)nc2C)ccc1C(N)=O | binding, competition with immobilised ligand | 1 µM | 84 |
| O=C(c1ccc(Nc2ncc(Cl)c(-c3ccc(Cl)s3)n2)cc1)N1CCC(N2CCCC2)CC1 | binding, competition with immobilised ligand | 1 µM | 80 |
| CNCc1ccccc1-c1csc([C@H](C)Nc2nc(C)nc3cc(OC)c(OC)cc23)c1 | cell-free assay, competition with immobilised ligand | 1 µM | 100 |
| C[C@H]1CCN(c2nccc(-c3cnn4ncccc34)n2)C1 | binding | 1 µM | 90 |
| Cc1c(NC(=O)c2cc(C(N)=O)nc3cc(F)ccc23)c(C(F)(F)F)nn1Cc1ccc(C(C)(C)C)cc1 | cell-free assay, competition with immobilised ligand | 1 µM | 100 |
| CN(CCCC(F)(F)F)c1nccc(-c2cnn3ncccc23)n1 | binding | 1 µM | 87 |
| COc1ncc2cc3ccccc3nc2c1C#N | binding, competition with immobilised ligand | 5 µM | 93 |
| Cc1nc(N2CC[C@@H](O)C2)ncc1-c1cc(C(F)(F)F)cc2[nH]ncc12 | binding, competition with immobilised ligand | 1 µM | 100 |
| CN(C)c1nccc(-c2cnc3ncccn23)n1 | binding | 1 µM | 98 |
| O=C(NCC1CCOCC1)c1n[nH]cc1NC(=O)c1c(F)cccc1F | binding, competition with immobilised ligand | 1 µM | 100 |
